In ChEMBL document CHEMBL4725452, “Targeted Covalent Inhibition of Plasmodium FK506 Binding Protein 35” (ACS Med Chem Lett, 2020):
Active and inactive are the calls of the source. The calls are words filed in the database; no cut-off is given here.

Experiments:
Plasmodium falciparum [1] = test: Antiplasmodial activity against blood stage of Plasmodium falciparum 3D7 assessed as parasite growth inhibition; assay type: functional, organism-based
Plasmodium falciparum [2] = test: Binding affinity to N-terminal 6His-SUMO-tagged Plasmodium falciparum FKBP35 binding domain (FBD35) (Q5-A128) expressed in Escherichia coli BL21 (DE3) cells assessed as change in melting temperature at 40 uM by differential scanning […] analysis
Method in brief: (§1)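 Differential scanning calorimetry. Purified protein (6His-SUMO tag removed) dialyzed into 25 mM HEPES pH 7.8, 150 mM NaCl. Protein at 0.4 mg/mL (6-9 uM), with or without compound at 40 µM, 2% DMSO (v/v). Scanned 25-90 °C, reference scans subtracted. Tm taken as midpoint of the heat capacity curve.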

Plasmodium falciparum [3] = test: Covalent binding affinity to N-terminal 6His-SUMO-tagged Plasmodium falciparum FKBP35 binding domain (FBD35) (Q5-A128) expressed in Escherichia coli BL21 (DE3) cells assessed as binding at C106 position by mass spectrometry
Method in brief: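 Protein-compound reaction mixture saved in parallel with DSC. Denatured in urea/NaCl in 50 mM Tris pH 8.0, reduced with TCEP at 37 °C for 60 min, free thiols alkylated with iodoacetamide at RT in the dark for 30 min. Digested with chymotrypsin (1:100 molar) overnight at 37 °C, quenched with formic acid. Peptides resolved on C18 UPLC at 45 °C and analyzed by Q Exactive HF MS.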

[4] = biological target: Peptidyl-prolyl cis-trans isomerase FKBP1A (Homo sapiens, UniProt P62942); test: Binding affinity to N-terminal 6His-SUMO-tagged human full length FKBP12 expressed in Escherichia coli BL21 (DE3) cells assessed as change in melting temperature at 40 uM by differential scanning […] analysis; method in brief: as §1
Plasmodium falciparum [5] = test: Antiplasmodial activity against blood stage of Plasmodium falciparum NF54 assessed as parasite growth inhibition
[6] = Displacement of fluorescent tracer Rap-Gly-BDP from nanoluciferse-tagged Plasmodium falciparum FKBP35 expressed in HEK293T cells incubated for 2 hrs by NanoBRET assay; assay type: cell-based; details: HEK-293T
Method in brief: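 HEK293T cells stably expressing N-terminal NanoLuc-FKBP35 (lentiviral, puromycin-selected) plated at 0.2 x 10^6 cells/mL in Opti-MEM and incubated overnight at 37°C, 5% CO2. Rap-Gly-BDP tracer added to 1 µM for 10 min, then test compounds at varying concentrations for 2 h at 37°C. Nano-Glo substrate plus extracellular NanoLuc inhibitor added and read immediately. BRET ratio corrected against no-tracer control.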

Peptidyl-prolyl cis-trans isomerase FKBP1A, sequence (P62942 whole entry): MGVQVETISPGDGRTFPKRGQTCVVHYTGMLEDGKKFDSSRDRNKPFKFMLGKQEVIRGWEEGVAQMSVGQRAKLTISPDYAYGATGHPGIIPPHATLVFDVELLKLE

Row | Compound | Activity (Plasmodium falciparum [2]) | Activity [4] | IC50 (Plasmodium falciparum [5]) [nM] | also measured
1 | CCc1ccccc1NC(=O)CSc1nc2cccnc2[nH]1 |  |  |  | IC50 (Plasmodium falciparum [1]): 235 nM
2 | C=CC(=O)NCc1ccc(NC(=O)CSc2nc3cccnc3[nH]2)cc1 | inactive | Not Active |  | Activity (Plasmodium falciparum [3]): Active
3 | C=CC(=O)NCc1ccccc1NC(=O)CSc1nc2cccnc2[nH]1 | inactive | Not Active |  | Activity (Plasmodium falciparum [3]): Active
4 | CO[C@H]1C[C@@H]2CC[C@@H](C)[C@@](O)(O2)C(=O)C(=O)N2CCCC[C@H]2C(=O)O[C@H]([C@H](C)C[C@@H]2CC[C@@H](O)[C@H](OC)C2)CC(=O)[C@H](C)/C=C(\C)[C@@H](O)[C@@H](OC)C(=O)[C@H](C)C[C@H](C)/C=C/C=C/C=C/1C [SIROLIMUS] |  |  | 2600 | IC50 [6]: 34 nM
5 | C=CC[C@@H]1/C=C(\C)C[C@H](C)C[C@H](OC)[C@H]2O[C@@](O)(C(=O)C(=O)N3CCCC[C@H]3C(=O)O[C@H](/C(C)=C/[C@@H]3CC[C@@H](O)[C@H](OC)C3)[C@H](C)[C@@H](O)CC1=O)[C@H](C)C[C@@H]2OC [TACROLIMUS ANHYDROUS] |  |  | 1900 | 
6 | O=C(NNC(=O)C12CC3CC(CC(C3)C1)C2)c1ccncc1 |  |  |  | IC50 (Plasmodium falciparum [1]): 250 nM
7 | CC[C@H]1CN(Cc2ccccn2)C(=O)C2CCCC1N2S(=O)(=O)c1cc(Cl)cc(Cl)c1 (some centres undefined) |  |  | 2300 | 
8 | CCC(=O)NCc1ccccc1NC(=O)CSc1nc2cccnc2[nH]1 | inactive | Not Active |  | 
